Calls of active or inactive are those of the source. The calls are words filed in the database; no cut-off is given here.
Key:
[1] = system: Oryctolagus cuniculus; assay: Inhibition of erectile dysfunction in New Zealand white rabbit assessed as induction of SNP-potentiated penile erection at 3 mg/kg, po after 2 hrs; format: functional, organism-based; parameters: dose 3 mg/kg
Method in brief: (§1)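 Conscious New Zealand white rabbits, 3–4 kg, n = 4. Compound given orally, dissolved in distilled water. SNP (0.1 mg/kg in saline) injected 2 h later. Penile length (covered plus mucosa area) measured in cm with sliding calipers over a total of 2 h after dosing.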

[2] = target: T1, Rod cGMP-specific 3',5'-cyclic phosphodiesterase subunit alpha (Bos taurus, UniProt P11541); assay: Inhibition of bovine retina PDE6
T1 sequence (P11541 whole entry): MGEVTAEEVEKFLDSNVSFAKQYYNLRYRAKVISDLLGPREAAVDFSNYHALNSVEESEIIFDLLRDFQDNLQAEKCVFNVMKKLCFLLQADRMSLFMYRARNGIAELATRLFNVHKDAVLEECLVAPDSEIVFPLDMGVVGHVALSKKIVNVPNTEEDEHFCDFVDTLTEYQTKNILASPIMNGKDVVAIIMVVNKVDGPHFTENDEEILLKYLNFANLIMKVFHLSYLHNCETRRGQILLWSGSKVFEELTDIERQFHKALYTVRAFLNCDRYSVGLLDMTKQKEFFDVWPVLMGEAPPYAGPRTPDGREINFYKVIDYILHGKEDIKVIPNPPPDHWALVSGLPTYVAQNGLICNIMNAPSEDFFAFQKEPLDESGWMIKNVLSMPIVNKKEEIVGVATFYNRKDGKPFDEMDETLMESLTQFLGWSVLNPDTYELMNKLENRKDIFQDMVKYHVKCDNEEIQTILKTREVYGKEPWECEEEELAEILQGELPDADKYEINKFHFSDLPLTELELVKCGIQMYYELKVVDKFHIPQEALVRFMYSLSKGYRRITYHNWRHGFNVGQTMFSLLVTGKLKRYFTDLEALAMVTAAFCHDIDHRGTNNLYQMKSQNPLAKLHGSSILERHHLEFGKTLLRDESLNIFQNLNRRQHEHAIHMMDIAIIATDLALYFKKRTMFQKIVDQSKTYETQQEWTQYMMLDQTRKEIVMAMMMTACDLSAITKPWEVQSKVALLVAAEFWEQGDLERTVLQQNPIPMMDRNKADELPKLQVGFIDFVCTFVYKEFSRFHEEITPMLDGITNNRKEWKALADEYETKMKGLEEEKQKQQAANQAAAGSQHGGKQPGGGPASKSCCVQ

[3] = Metabolic stability in rat liver microsomes assessed as compound remaining after 1 hr; format: ADME, Microsome; conditions: read-out: Stability
Method in brief: (§2)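 Liver microsomes (human, rat or rabbit) incubated with compound (5) in pH 7.4 phosphate buffer with an NADPH-regenerating system (2.5 mM MgCl2, 2.5 mM glucose-6-phosphate, 1 mM NADP, 1 U/ml G6P dehydrogenase) at 37 °C for 1 h. Human microsomes at 1.25 mg/ml. Read-out was % parent remaining; metabolites analysed by LC/MS.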

[4] = target: cGMP-specific 3',5'-cyclic phosphodiesterase (Bos taurus, UniProt Q28156); assay: Inhibition of bovine platelet PDE5
[5] = target: Dual 3',5'-cyclic-AMP and -GMP phosphodiesterase 11A (Homo sapiens, UniProt Q9HCR9); assay: Inhibition of human recombinant PDE11
Chain of Dual 3',5'-cyclic-AMP and -GMP phosphodiesterase 11A (Q9HCR9 whole entry): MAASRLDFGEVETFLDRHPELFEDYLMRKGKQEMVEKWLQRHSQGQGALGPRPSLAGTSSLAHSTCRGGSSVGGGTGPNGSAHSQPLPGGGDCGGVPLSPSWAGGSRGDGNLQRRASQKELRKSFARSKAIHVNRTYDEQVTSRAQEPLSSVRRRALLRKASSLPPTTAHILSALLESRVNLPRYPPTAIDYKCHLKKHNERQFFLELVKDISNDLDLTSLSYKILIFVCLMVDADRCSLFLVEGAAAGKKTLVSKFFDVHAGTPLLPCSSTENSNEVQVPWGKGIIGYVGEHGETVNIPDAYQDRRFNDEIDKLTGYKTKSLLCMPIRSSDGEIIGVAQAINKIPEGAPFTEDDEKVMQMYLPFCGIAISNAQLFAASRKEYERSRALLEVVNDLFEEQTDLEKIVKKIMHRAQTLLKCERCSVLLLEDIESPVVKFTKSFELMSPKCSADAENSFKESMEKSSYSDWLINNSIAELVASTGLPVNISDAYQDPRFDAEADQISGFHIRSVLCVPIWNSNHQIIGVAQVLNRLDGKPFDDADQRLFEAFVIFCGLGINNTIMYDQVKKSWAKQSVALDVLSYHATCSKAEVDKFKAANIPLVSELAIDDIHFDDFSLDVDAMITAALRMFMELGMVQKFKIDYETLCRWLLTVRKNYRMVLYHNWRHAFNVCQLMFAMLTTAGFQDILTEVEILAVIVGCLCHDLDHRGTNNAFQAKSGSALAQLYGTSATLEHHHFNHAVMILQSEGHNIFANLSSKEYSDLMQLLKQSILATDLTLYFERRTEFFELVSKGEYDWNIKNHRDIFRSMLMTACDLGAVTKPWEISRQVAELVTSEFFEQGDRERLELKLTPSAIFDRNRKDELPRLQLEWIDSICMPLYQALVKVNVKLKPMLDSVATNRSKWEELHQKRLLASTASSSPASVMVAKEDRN

[6] = Metabolic stability in rabbit liver microsomes assessed as compound remaining after 1 hr; format: ADME, Oryctolagus cuniculus, Microsome; conditions: read-out: Stability; method in brief: as §2
[7] = Permeability across human Caco-2 cells; format: ADME, cell-based; conditions: read-out: permeability
[8] = Metabolic stability in human liver microsomes assessed as compound remaining after 1 hr; format: ADME, Microsome; conditions: read-out: Stability; method in brief: as §2
[9] = Inhibition of bovine platelet PDE3; parameters: species or system Bos taurus
Method in brief: (§3)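 Enzyme sources: PDE1 from bovine heart, PDE2 from bovine heart, PDE3 from bovine platelet, PDE4 human recombinant, PDE6 from bovine retina, PDE11 human recombinant. IC50 values are the mean of more than 2 determinations.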

[10] = target: hERG (KCNH2) (Homo sapiens, UniProt Q12809); assay: Inhibition of human ERG at 10 uM
Chain of hERG (KCNH2) (Q12809 whole entry): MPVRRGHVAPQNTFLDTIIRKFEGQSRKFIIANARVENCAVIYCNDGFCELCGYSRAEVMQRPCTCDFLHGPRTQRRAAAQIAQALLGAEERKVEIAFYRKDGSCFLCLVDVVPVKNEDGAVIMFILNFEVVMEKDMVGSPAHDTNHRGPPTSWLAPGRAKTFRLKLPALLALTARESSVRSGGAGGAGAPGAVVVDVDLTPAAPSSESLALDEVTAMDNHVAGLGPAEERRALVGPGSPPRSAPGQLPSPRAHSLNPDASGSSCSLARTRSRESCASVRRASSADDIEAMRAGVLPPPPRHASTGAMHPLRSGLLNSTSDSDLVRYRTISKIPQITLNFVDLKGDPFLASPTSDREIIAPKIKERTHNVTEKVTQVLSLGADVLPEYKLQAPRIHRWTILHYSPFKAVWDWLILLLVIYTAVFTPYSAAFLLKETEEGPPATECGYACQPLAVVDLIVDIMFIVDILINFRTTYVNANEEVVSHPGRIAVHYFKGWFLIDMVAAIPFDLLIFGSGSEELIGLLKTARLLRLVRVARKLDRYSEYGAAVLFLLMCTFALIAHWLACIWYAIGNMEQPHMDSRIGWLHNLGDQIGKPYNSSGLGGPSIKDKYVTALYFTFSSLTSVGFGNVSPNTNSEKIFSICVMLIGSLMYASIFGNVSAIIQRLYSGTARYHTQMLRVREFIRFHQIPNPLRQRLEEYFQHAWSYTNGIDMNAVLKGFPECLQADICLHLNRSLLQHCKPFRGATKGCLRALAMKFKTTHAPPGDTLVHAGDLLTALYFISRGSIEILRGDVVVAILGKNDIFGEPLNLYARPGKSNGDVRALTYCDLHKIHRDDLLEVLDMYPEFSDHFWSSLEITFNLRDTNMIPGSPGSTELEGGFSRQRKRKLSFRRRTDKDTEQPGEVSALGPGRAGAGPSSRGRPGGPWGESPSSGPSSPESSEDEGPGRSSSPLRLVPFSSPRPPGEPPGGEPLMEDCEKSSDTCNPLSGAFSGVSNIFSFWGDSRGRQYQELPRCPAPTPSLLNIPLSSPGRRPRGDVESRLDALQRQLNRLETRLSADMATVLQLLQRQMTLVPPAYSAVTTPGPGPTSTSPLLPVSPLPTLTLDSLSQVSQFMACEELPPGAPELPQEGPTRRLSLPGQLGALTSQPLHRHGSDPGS

[11] = Cytotoxicity against mouse L5178Y cells; format: cell-based
[12] = Inhibition of bovine heart PDE1; parameters: species or system Bos taurus; method in brief: as §3
[13] = Inhibition of bovine heart PDE2; parameters: species or system Bos taurus; method in brief: as §3
[14] = target: Phosphodiesterase 4 (Homo sapiens, UniProt P27815+Q08499+Q07343+Q08493); assay: Inhibition of human recombinant PDE4; format: protein assay; method in brief: as §3
[15] = Aqueous solubility of the compound; format: physicochemical; conditions: aqueous medium
[16] = Tmax in rat at 10 mg/kg, po; format: ADME, organism-based; parameters: dose 10 mg/kg, route oral; conditions: in vivo
Method in brief: (§4)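 Oral dosing at 10 mg/kg in 0.5% Tween 80, given as the HCl salt, with n = 4 animals per species. Plasma PK parameters were determined: Tmax, Cmax, half-life and AUClast.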

[17] = AUClast in rat at 10 mg/kg, po; format: ADME, organism-based; parameters: time 0 - last, dose 10 mg/kg, route oral; conditions: plasma; method in brief: as §4
[18] = AUClast in rabbit at 10 mg/kg, po; format: ADME, organism-based, Oryctolagus cuniculus; parameters: time 0 - last, dose 10 mg/kg, route oral; conditions: plasma; method in brief: as §4
[19] = Half life in rat at 10 mg/kg, po; format: ADME, organism-based; parameters: dose 10 mg/kg, route oral; conditions: in vivo; method in brief: as §4
[20] = Tmax in rabbit at 10 mg/kg, po; format: ADME, organism-based, Oryctolagus cuniculus; parameters: dose 10 mg/kg, route oral; conditions: in vivo; method in brief: as §4
[21] = Cmax in rat at 10 mg/kg, po; format: ADME, organism-based; parameters: dose 10 mg/kg, route oral; conditions: in vivo; method in brief: as §4
[22] = Half life in rabbit at 10 mg/kg, po; format: ADME, organism-based, Oryctolagus cuniculus; parameters: dose 10 mg/kg, route oral; conditions: in vivo; method in brief: as §4
[23] = Cmax in rabbit at 10 mg/kg, po; format: ADME, organism-based, Oryctolagus cuniculus; parameters: dose 10 mg/kg, route oral; conditions: in vivo; method in brief: as §4
[24] = system: Liver microsomes; assay: Metabolic stability in human liver microsomes; format: ADME, Microsome; method in brief: as §2
[25] = system: Oryctolagus cuniculus; assay: Inhibition of erectile dysfunction in New Zealand white rabbit assessed as induction of SNP-potentiated penile erection at 0.3 mg/kg, po after 2 hrs; format: functional, organism-based; parameters: dose 0.3 mg/kg; method in brief: as §1

CN1CC(=O)N2[C@H](c3ccc4c(c3)OCO4)c3[nH]c4ccccc4c3C[C@@H]2C1=O
inhibition [1]: Active | IC50 [2]: 3 µM

CCC(=O)N(C)c1cc2c(NCc3ccc(OC)c(Cl)c3)ncnc2c(CCO)c1OC
inhibition [1]: Active | remaining at 1 h [3]: > 90% | IC50 [4]: 0.001 µM | IC50 [2]: 0.32 µM | IC50 [5]: 5.2 µM | remaining at 1 h [6]: > 90% | Papp [7]: 17 ×10⁻⁶ cm/s | remaining at 1 h [8]: 16%

COC(=O)N(C)c1cc2c(NCc3ccc(OC)c(Cl)c3)ncnc2c(CCO)c1OC [listing 1 of 2 here]
IC50 [9]: 43 µM | IC50 [4]: 0.0006 µM | IC50 [2]: 0.14 µM | inhibition at 10 µM [10]: < 20% | IC50 [5]: 12 µM | CC50 [11]: 85 µM | IC50 [12]: 12 µM | IC50 [13]: 32 µM | IC50 [14]: 84 µM | solubility [15]: > 2000 µg/mL | Papp [7]: 35 ×10⁻⁶ cm/s | remaining at 1 h [8]: 85%

COc1ccc(CNc2ncnc3c(CCO)c(OC)c(N(C)C(=O)C4CC4)cc23)cc1Cl
IC50 [4]: 0.001 µM | IC50 [2]: 0.34 µM | remaining at 1 h [8]: 25%

COC(=O)Nc1cc2c(NCc3ccc(OC)c(Cl)c3)ncnc2c(CCO)c1OC
IC50 [4]: 0.003 µM | IC50 [2]: 0.71 µM | IC50 [5]: 5.7 µM | remaining at 1 h [8]: 72%

COC(=O)N(C)c1cc2c(NCc3ccc(OC)c(Cl)c3)ncnc2c(CCO)c1OC.Cl
Tmax [16]: 0.2 h | AUC(0-t) [17]: 540 ng·h/mL | AUC(0-t) [18]: 2760 ng·h/mL | half-life [19]: 2.25 h | Tmax [20]: 2.4 h | Cmax [21]: 420 ng/mL | half-life [22]: 4.2 h | Cmax [23]: 870 ng/mL

COc1ccc(CNc2ncnc3c(CCO)c(OC)c(NS(C)(=O)=O)cc23)cc1Cl
IC50 [4]: 0.011 µM | Stability [24]: Unstable

COc1ccc(CNc2ncnc3c(CCO)c(OC)c(NS(=O)(=O)N(C)C)cc23)cc1Cl
IC50 [4]: 0.012 µM | IC50 [2]: 7.95 µM | Stability [24]: Unstable

CCC(=O)N(CC)c1cc2c(NCc3ccc(OC)c(Cl)c3)ncnc2c(CCO)c1OC
IC50 [4]: 0.001 µM | remaining at 1 h [8]: 5.5%

COC(=O)N(C)c1cc2c(NCc3ccc(OC)c(Cl)c3)ncnc2c(CCO)c1OC [listing 2 of 2 here]
inhibition [25]: Active

COc1ccc(CNc2ncnc3c(CCO)c(OC)c(N(C)C(=O)C(C)C)cc23)cc1Cl
IC50 [4]: 0.003 µM | IC50 [2]: 1.1 µM | remaining at 1 h [8]: 4.8%

CCC(=O)Nc1cc2c(NCc3ccc(OC)c(Cl)c3)ncnc2c(CCO)c1OC
remaining at 1 h [3]: 96% | remaining at 1 h [6]: 85% | remaining at 1 h [8]: 3%

CCOC(=O)Nc1cc2c(NCc3ccc(OC)c(Cl)c3)ncnc2c(CCO)c1OC
IC50 [4]: 0.017 µM | IC50 [2]: 0.6 µM | IC50 [5]: 5 µM

— ChEMBL document CHEMBL1153113, “Discovery of potent, selective, and orally bioavailable PDE5 inhibitor: Methyl-4-(3-chloro-4-methoxybenzylamino)-8-(2-hydroxyethyl)-7-methoxyquinazolin-6-ylmethylcarbamate (CKD 533)” (Bioorg Med Chem Lett, 2010)
